The text below walks through data of ChEMBL document CHEMBL1268931, “Tailored α-methylene-γ-butyrolactones and their effects on growth suppression in pancreatic carcinoma cells” (Bioorg Med Chem Lett, 2010).

Series [1] deals with BXPC-3. Description: Cytotoxicity against human BxPC3 cells assessed as cell growth at 1 uM after 72 hrs by MTT assay relative to untreated control. The conditions noted are these: BXPC-3, 72 h, read-out: Activity. It is filed as functional. A digest of the protocol:
(§1)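 After 72 h of exposure, growth was read with MTS (CellTiter 96 AQueous One) colorimetric reagent as percent of control-treated cells (100%). Mean of at least two independent experiments run in triplicate.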

Series [2] deals with MIA PaCa-2. Description: Cytotoxicity against human MIAPaCa2 cells assessed as cell growth at 10 uM after 72 hrs by MTT assay relative to untreated control. It is filed as functional. To be noted: MIA PaCa-2, 72 h, read-out: Activity. An outline of the steps: as §1
In general terms: Tetrazolium assays rely on reduction of a dye to a coloured formazan, in cell work by metabolically active cells.

For series [3], the system named is BXPC-3. Put plainly: Cytotoxicity against human BxPC3 cells assessed as cell growth at 10 uM after 72 hrs by MTT assay relative to untreated control. In kind it is functional. To be noted: BXPC-3, 72 h, read-out: Activity. An outline of the steps:
as §1

Series [4] relates to MIA PaCa-2. Description: Cytotoxicity against human MIAPaCa2 cells assessed as cell growth at 1 uM after 72 hrs by MTT assay relative to untreated control. It is filed as functional. The conditions noted are these: MIA PaCa-2, 72 h, read-out: Activity. A digest of the protocol:
as §1

Series [5] concerns PANC-1. Put plainly: Cytotoxicity against human PANC1 cells assessed as cell growth at 10 uM after 72 hrs by MTT assay relative to untreated control. It is filed as functional. To be noted: PANC-1, 72 h, read-out: Activity. A digest of the protocol: as §1
Series [6] deals with PANC-1. Description: Cytotoxicity against human PANC1 cells assessed as cell growth at 1 uM after 72 hrs by MTT assay relative to untreated control. In kind it is functional. The conditions noted are these: PANC-1, 72 h, read-out: Activity. An outline of the steps: as §1
Series [7] in a line: Toxicity against human normal Hematopoietic Progenitor Cells isolated from human cord blood at 1 uM after 18 hrs by MTT assay relative to untreated control.

Regarding `C=C1C(=O)O[C@@H](c2ccccc2)[C@H]1C` (relative stereo), the growth at 1 µM amounted to 98% in series [1], 114% in series [4] and 143% in series [6]. In addition, the growth at 10 µM was 14% in series [2], 41% in series [3] and 62% in series [5].

On to `C=C1C(=O)O[C@@H]2C3O[C@]3(C)CC/C=C(\C)CC[C@@H]12` (stereo not given in full), for which the values for the growth at 1 µM in series [1], in series [4] and in series [6] were 92%, 78% and 132%, respectively. Also, the growth at 10 µM in series [2] was determined as 3%; in series [3], 6%; in series [5], 12%.

For `C=C1C(=O)OCC1c1ccccc1` (stereo not given), the growth at 10 µM turned out to be 14% in series [2], 40% in series [3] and 31% in series [5].

Turning to `C=C1C(=O)O[C@@H](c2ccc(OC)cc2)[C@H]1C` (relative stereo), the growth at 1 µM is 128% in series [1], 109% in series [4] and 130% in series [6]. In addition, the growth at 10 µM was determined as 9% in series [2], 13% in series [3] and 32% in series [5].

As to `C=C1C(=O)O[C@@H](c2c(F)c(F)c(F)c(F)c2F)[C@H]1C` (relative stereo), the growth at 1 µM in series [1] worked out at 98%; in series [4] it was 120%; in series [6], 86%. Moreover, the growth at 10 µM in series [2] worked out at 53%; in series [3] it was 89%; in series [5], 70%.

On to `C=C1C(=O)O[C@H](c2ccccc2)[C@H]1c1ccccc1` (relative stereo), for which the growth at 1 µM was 86% in series [1], 30% in series [4] and 116% in series [6]. The growth at 10 µM in series [2], in series [3] and in series [5] was 1% throughout. In addition, in series [7], the Activity result is on record as “Non-toxic”.

Take `C=C1C(=O)O[C@@H](C2CCCCC2)[C@H]1c1ccccc1` (relative stereo): the growth at 10 µM is 81% in series [2], 95% in series [3] and 104% in series [5].

With `C=C1C(=O)O[C@@H](c2ccccc2)[C@H]1c1ccccc1` (relative stereo), the growth at 1 µM in series [1] was 51%; in series [4] it was 32%; in series [6], 108%. Besides, the growth at 10 µM in series [2] was determined as 3%; in series [3], 8%; in series [5] it was 38%.

For the molecule `C/C=C1\C(=O)O[C@@H](c2ccc([N+](=O)[O-])cc2)[C@H]1C` (relative stereo), the growth at 10 µM came out at 110% in series [2], 117% in series [3] and 106% in series [5].

For the molecule `C=C1C(=O)O[C@H](c2ccc(C)cc2)[C@H]1c1ccccc1` (relative stereo), the results for the growth at 1 µM in series [1], in series [4] and in series [6] were 67%, 26% and 105%, respectively. For the same molecule, the growth at 10 µM was 2% in series [2], 0% in series [3] and 0% in series [5]. For the same molecule, the Activity result in series [7] was “Non-toxic”.

For the molecule `C=C1C(=O)O[C@H](c2ccc3ccccc3c2)[C@H]1c1ccccc1` (relative stereo), the growth at 1 µM in series [1] stood at 60%; in series [4] it was 29%; in series [6], 53%. Further, the values for the growth at 10 µM in series [2], in series [3] and in series [5] were 3%, 1% and 13%, respectively. Further, in series [7], the Activity entry is given as “Non-toxic”.

Turning to `C=C1C(=O)O[C@H](c2ccc(C(F)(F)F)cc2)[C@H]1c1ccccc1` (relative stereo), the results for the growth at 1 µM in series [1], in series [4] and in series [6] were 138%, 142% and 152%, respectively. Further, the figures for the growth at 10 µM in series [2], in series [3] and in series [5] were 5%, 13% and 33%, respectively.

For `C=C1C(=O)O[C@@H](c2ccc3ccccc3c2)[C@H]1c1ccccc1` (relative stereo), the figures for the growth at 1 µM in series [1], in series [4] and in series [6] were 104%, 125% and 98%, respectively. Moreover, the growth at 10 µM is 6% in series [2], 1% in series [3] and 33% in series [5].

Turning to `C=C1C(=O)O[C@@H](C(C)C)[C@H]1C` (relative stereo), the results for the growth at 10 µM in series [2], in series [3] and in series [5] were 143%, 153% and 119%, respectively.

For the molecule `C=C1C(=O)O[C@H](c2ccc(OC)cc2)[C@H]1c1ccccc1` (relative stereo), the results for the growth at 1 µM in series [1], in series [4] and in series [6] were 73%, 54% and 80%, respectively. Besides, the growth at 10 µM in series [2], in series [3] and in series [5] was 0% each time.

For the molecule `C/C1=C\CC[C@@]2(C)O[C@@H]2[C@H]2OC(=O)C(CN(C)C)[C@@H]2CC1` (stereo not given in full) [DIMETHYLAMINOPARTHENOLIDE], the growth at 1 µM in series [1] turned out to be 92%; in series [4], 73%; in series [6], 117%. Moreover, the growth at 10 µM in series [2] came out at 2%; in series [3] it was 7%; in series [5], 17%. Also, the Activity result in series [7] is “Non-toxic”.

As to `C=C1CC(c2ccccc2)OC1=O` (stereo not given), the growth at 10 µM was 106% in series [2], 136% in series [3] and 135% in series [5].

For `C=C1C(=O)O[C@H](c2ccc3ccccc3c2)[C@H]1C` (relative stereo), the growth at 1 µM in series [1] came to 113%; in series [4], 74%; in series [6] it was 139%. For the same molecule, the growth at 10 µM in series [2] is 4%; in series [3], 27%; in series [5] it was 22%.

On to `C/C=C1\C(=O)O[C@H](c2ccc(OC)cc2)[C@H]1C` (relative stereo), for which the values for the growth at 10 µM in series [2], in series [3] and in series [5] were 124%, 179% and 139%, respectively.
